Data set [1] has as its system human cannabinoid receptor CB1. The settings on record: cited from earlier work.
The test system of the next data set is a different cell line. As to conditions: cited from earlier work.
For data set [2], the target named is T1, CB2 receptor (Homo sapiens, UniProt P34972). Description: Cannabinoid CB2 receptor binding assay. The settings on record: read-out: CB2 Ki; human recombinant CB2 in HEK-293 cells, [3H]CP-55940 0.5 nM.
Data set [3] deals with NO production in RAW 264.7 mouse macrophage cells. The data set can be described thus: NO assay in LPS-induced RAW 264.7 macrophages. The class given is cell-based. The settings on record: read-out: IC50, inhibition of NO production; LPS-induced RAW 264.7, 24 h. In outline: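 Mouse RAW 264.7 cells in DMEM with 10% FBS, 5% CO2, seeded at 2 × 10^4 cells/well. After 24 h, test compound or solvent control (1% EtOH) was added, then LPS (0.5 μg/mL). Medium nitrite was measured after 24 h by Griess reagent: sulfanilamide, then naphthylethylenediamine-HCl, 5 min each at RT in the dark, A540. Quantified against a 0–100 μM nitrite standard curve; duplicates.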

Data set [4] concerns the target T2, CB1 receptor (Homo sapiens, UniProt P21554). Description: cAMP functional assay, forskolin-stimulated, CHO-K1 cells expressing CB1. The class given is cell-based. The settings on record: through CB1 receptor.
Data set [5] has as its target T1, CB2 receptor. Description: cAMP functional assay, forskolin-stimulated, CHO-K1 cells expressing CB2. It counts as cell-based. The settings on record: through CB2 receptor.
Another data set concerns MCF7 breast cancer cells. Description: Cell viability assay. The class given is cell-based. The settings on record: up to 100 μM, 48 h, MTT. In a few lines: (§1)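 Cells grown in DMEM with 10% FBS at 37 °C, 5% CO2. Seeded at 10,500 cells/well (MCF7) or 11,000 cells/well (HT-29). After 24 h, treated with various concentrations of the test compound or solvent control (1% EtOH). Viability was read by MTT after 48 h.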

Data set [6] deals with HT-29 colon adenocarcinoma cells. Description: Cell viability assay. It counts as cell-based. As to conditions: 48 h, MTT. In a few lines:
as §1

The target of data set [7] is T2, CB1 receptor. Description: Cannabinoid CB1 receptor binding assay. As to conditions: read-out: CB1 Ki; human recombinant CB1 in HEK-293 cells, [3H]CP-55940 0.5 nM.
Data set [8] deals with T3, fatty acid amide hydrolase (FAAH) (Homo sapiens, UniProt O00519).
T3 sequence (O00519 1-579): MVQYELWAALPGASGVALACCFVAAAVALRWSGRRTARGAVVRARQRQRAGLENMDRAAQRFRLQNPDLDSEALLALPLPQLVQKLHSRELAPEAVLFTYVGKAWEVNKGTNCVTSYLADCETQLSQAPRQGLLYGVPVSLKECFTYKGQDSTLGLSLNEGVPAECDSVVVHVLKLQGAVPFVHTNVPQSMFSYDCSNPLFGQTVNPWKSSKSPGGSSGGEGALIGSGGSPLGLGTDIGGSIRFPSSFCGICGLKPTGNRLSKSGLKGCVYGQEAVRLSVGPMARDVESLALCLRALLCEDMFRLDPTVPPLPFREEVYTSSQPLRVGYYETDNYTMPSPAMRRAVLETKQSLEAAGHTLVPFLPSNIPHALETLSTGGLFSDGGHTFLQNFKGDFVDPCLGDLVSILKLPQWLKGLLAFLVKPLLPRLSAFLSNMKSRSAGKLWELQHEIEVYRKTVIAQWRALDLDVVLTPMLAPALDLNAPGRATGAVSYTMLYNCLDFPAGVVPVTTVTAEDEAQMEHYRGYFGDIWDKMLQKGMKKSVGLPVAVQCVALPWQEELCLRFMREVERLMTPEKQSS
The data set can be described thus: FAAH inhibitor enzyme assay. The class given is biochemical. As to conditions: tested at 10 and 100 μM. In outline:
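Kit FAAH enzyme was preincubated in assay buffer with the test compound (10 and 100 μM) or solvent control. The reaction was started with AMC arachidonoyl amide substrate (20 μM final) and run for 30 min at 37 °C. Fluorescence was read at ex 350 nm / em 455 nm.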

In a further data set the test system is RAW 264.7 cells. Description: Cellular viability of RAW 264.7 macrophages. It counts as cell-based, mouse. The settings on record: RAW 264.7, up to 25 μM.

Each structure is given as a SMILES string. Some results are limits rather than exact numbers.

T1 sequence (P34972 whole entry): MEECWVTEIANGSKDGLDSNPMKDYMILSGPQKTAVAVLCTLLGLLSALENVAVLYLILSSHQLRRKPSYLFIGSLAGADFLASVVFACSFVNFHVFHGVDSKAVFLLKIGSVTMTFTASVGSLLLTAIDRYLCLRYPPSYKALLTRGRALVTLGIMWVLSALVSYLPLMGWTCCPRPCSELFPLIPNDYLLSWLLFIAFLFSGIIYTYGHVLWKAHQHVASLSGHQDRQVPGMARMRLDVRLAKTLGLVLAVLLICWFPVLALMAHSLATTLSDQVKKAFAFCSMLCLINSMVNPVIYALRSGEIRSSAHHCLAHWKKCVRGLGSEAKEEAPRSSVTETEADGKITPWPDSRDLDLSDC
T2 sequence (P21554 whole entry): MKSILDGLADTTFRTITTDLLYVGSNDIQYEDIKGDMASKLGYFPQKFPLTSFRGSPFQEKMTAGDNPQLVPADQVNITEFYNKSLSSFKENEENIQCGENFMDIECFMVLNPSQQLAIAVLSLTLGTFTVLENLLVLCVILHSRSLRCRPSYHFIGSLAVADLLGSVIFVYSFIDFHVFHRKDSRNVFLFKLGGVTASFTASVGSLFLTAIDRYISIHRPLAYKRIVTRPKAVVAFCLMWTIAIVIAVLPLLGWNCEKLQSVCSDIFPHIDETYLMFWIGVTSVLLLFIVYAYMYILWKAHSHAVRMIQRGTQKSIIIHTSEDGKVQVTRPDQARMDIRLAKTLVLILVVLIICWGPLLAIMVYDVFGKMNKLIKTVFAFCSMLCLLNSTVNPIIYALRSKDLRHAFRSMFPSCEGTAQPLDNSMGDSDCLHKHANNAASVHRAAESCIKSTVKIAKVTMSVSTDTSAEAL

For the molecule `CCCCCCCCCCCCC/C=C/CCC(=O)N(C)[C@H](CO)COC` [Compound 4, serinolamide A], in data set [1] (human CB1 vs CB2 binding), the “Selectivity for the CB1 receptor over CB2” value is “more than 5 fold”. For the same molecule, the Ki (in general, the dissociation constant of the complex between target and ligand, obtained from inhibition or displacement) in data set [1] (read-out: CB1 Ki, human CB1) was 1.3 µM. Also, the Cytotoxic properties entry in the data set on a different cell line was “showed some cytotoxic properties”.

For the molecule `CCCCCCCCCCCCC/C=C/CCC(=O)N[C@H](CO)COC` [Compound 5, Serinolamide B], the Ki on CB2 receptor [2] is 5.2 µM; on CB1 receptor [7], 16.4 µM. Besides, the IC50 – broadly, the concentration that inhibits the measured activity by half – in [3] was > 25 µM. Also, the “Functional mode at CB1 (inhibition of forskolin-stimulated cAMP accumulation)” value at CB1 receptor [4] is “cannabinoid receptor agonists”. Also, the “Functional mode at CB2 (inhibition of forskolin-stimulated cAMP accumulation)” value at CB2 receptor [5] was “cannabinoid receptor agonists”. Besides, the “Cytotoxicity against MCF7” value with MCF7 breast cancer cells is on record as “failed to show significant cytotoxicity”. Further, the “Cytotoxicity against HT-29” value in [6] (up to 100 μM) was “failed to show significant cytotoxicity”. In data set [8], the FAAH inhibition result is “no considerable inhibitory effects”.

As to `CCCCCCC[C@@H](C/C=C/CCC(=O)N(C)C/C(=C/Cl)C/C(=C\C(=O)N1CC(O)CC1=O)OC)OC` (stereo partly shown) [Compound 6, malyngamide B], the inhibition constant (Ki) on CB2 receptor [2] stood at 2.6 µM; on CB1 receptor [7], 3.6 µM. For the same molecule, the IC50 in data set [3] is 6.2 µM; in data set [6] (read-out: IC50, cytotoxicity to HT-29 cells), 26 µM. Further, the “Functional mode at CB1 (inhibition of forskolin-stimulated cAMP accumulation)” value on CB1 receptor [4] is “cannabinoid receptor agonists”. Besides, the “Functional mode at CB2 (inhibition of forskolin-stimulated cAMP accumulation)” value at CB2 receptor [5] is “cannabinoid receptor agonists”. In addition, the “Effect on cellular viability” value in the data set on RAW 264.7 cells is “without affecting cellular viability”. Also, the FAAH inhibition result in data set [8] is reported as “no considerable inhibitory effects”.

Values taken from PMC3748600 (Chembiochem : a European journal of chemical biology, 2012).
